Screening results from PubChem BioAssay.
RAD52 inh = RAD52 DNA annealing inhibitors, primary screen, biochemical, FRET, single point, set 2 | recombinant RAD52 DNA annealing, FRET fluorescence | DNA repair protein RAD52 homolog (Homo sapiens), P43351 | 0.46% of 360,000 active | inhibition, % at 18.7 µM;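 active = every replicate showing at least 50% inhibition; inconclusive = mean inhibition at least 50% but not in every replicate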
RAD54 branch = inhibitors of human RAD54 branch migration, primary screen, biochemical, fluorescence, single point. DNA repair and recombination protein RAD54-like (Homo sapiens), Q92698. RAD54 Holliday junction branch migration, FAM/BHQ fluorescence. inhibition, % at 10.4 µM. 0.14% of 360,000 active. AID 602329, 2012;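 active = mean normalized replicate activity at least 40 and at least half of replicates scoring 40 or more; inconclusive = only one of the two criteria met; inactive = mean below 40 and under half of replicates reaching 40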;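 also: inhibitors cause a drop in the FAM fluorescence signal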
E-selectin induc = E-selectin induction in HUVECs, primary screen, imaging, HUVEC, immunofluorescence imaging, single point; activation, % at 7.58 µM; P16581; 0.37% of 260,000 active; normalized: neutral wells 0, TNF-alpha wells 100;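 active = mean E-selectin-positive cell signal at least 10% of the positive control, reached in at least 60% of replicates, without over 20% cell loss; inconclusive = no rule given, readout overlaps actives, possibly toxicity-flagged; inactive = the rest, including those meeting only one limit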
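Read-out: % PE-positive cells | Test system: HUVEC | Doses: One compound dose added by pin transfer | Buffer or medium: EGM-2 over gelatin coat | Signal: Immunofluorescence imaging | Benchmarks: TNF-alpha, DMSO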
rRNA inh HTS = reduced GFP signal of wild-type E. coli, primary screen, bacterial rRNA inhibitor project, GFP/RFP fluorescence, OD600, single point | 1.6% of 350,000 active | E. coli WT GFP vs humanized-ribosome RFP mutants, 24 h; stronger effect = lower value; DMSO median 0, no signal -100 | GFP signal change (wild-type ribosome), % (test concentration not listed);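 active = significant combined selectivity score with lowered wild-type GFP, culture density cut under 30%, mutant RFP and density less affected; inactive = any of these conditions unmet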
MLL AF4-AF9 inh = inhibitors of AF4 peptide binding to AF9, primary screen, biochemical, AlphaScreen, biotin-AF4 peptide, FLAG-AF9, single point | Protein AF-9 (Homo sapiens), P42568 | inhibition, % at 10 µM | 0.47% of 350,000 active | AID 651704, 2012;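 active = every replicate reaching a set inhibition limit, whatever the replicate mean, cut at about 25% in these data; inconclusive = mean inhibition reaches that limit but some replicates miss it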
Target sequence (P42568 whole entry, looked up): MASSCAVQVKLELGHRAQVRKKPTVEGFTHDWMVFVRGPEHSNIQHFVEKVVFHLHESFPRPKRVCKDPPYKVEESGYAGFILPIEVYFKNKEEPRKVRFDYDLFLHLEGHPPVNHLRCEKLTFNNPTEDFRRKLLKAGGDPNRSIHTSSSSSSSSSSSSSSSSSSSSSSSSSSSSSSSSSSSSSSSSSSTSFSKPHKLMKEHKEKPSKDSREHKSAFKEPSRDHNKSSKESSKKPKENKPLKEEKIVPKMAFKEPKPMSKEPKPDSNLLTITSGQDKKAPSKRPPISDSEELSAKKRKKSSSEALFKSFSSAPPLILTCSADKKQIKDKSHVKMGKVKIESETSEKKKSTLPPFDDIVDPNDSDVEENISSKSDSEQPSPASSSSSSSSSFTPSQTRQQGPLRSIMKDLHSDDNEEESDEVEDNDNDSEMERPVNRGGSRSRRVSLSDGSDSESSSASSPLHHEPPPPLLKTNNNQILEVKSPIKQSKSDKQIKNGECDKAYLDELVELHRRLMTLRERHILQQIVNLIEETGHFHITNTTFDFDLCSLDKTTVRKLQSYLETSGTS
GSIS activator = GLuc luminescence reporter in INS-1E cells, primary screen for activators of glucose-dependent secretion of insulin. activation, % at 16.6 µM. INS-1E GLuc reporter insulin secretion, 2-3 h. AID 743287, 2014. 0.61% of 370,000 active;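 active = lowest replicate activation of at least 40%, so every replicate reaches that level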
RAD52 DNA ctr = DNA-binding compounds via dye displacement, dose response, artefact control for RAD52 inhibitor project, biochemical, fluorescence polarization, cherry-pick | shares compounds with RAD52 inh | Salmon sperm DNA/acridine orange FP displacement | AC50, µM | 8% of 1,000 active;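 active = fitted half-maximal concentration for signal loss at or below twice the highest dose tested, in every separate run, actives reach about 64 µM in these data; inconclusive = runs disagree, or flat partial signal loss, or poor fit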
Hits are given with their value. Shown are actives, neighbours in structure and some others; about 2.6% of the full set was active somewhere.

`C[C@@H]1CN([C@@H](C)CO)C(=O)c2cc(NS(=O)(=O)c3cccs3)ccc2O[C@H]1CN(C)C(=O)NC1CCCCC1` gave E-selectin induc inactive, rRNA inh HTS inactive and GSIS activator inactive.
Screening COc1ccccc1CNC(=S)Nc1ccc2nc(N3CCN(C)CC3)cc(C)c2c1 returned RAD52 inh 77.1, RAD54 branch inactive, rRNA inh HTS inactive, MLL AF4-AF9 inh 27.2, GSIS activator inactive and RAD52 DNA ctr inactive.
Screening OCCCNc1c2ccccc2nc2ccccc12 returned RAD52 inh 94.8, RAD54 branch 96.7, rRNA inh HTS inactive, MLL AF4-AF9 inh inactive, GSIS activator inactive and RAD52 DNA ctr 52.8µM.
For COc1cc2nc(Nc3cccc(F)c3)nc(N)c2cc1OC the results were RAD52 inh 61.1, RAD54 branch inactive, E-selectin induc inactive, rRNA inh HTS inactive, MLL AF4-AF9 inh inactive, GSIS activator inactive and RAD52 DNA ctr inactive.
For COc1ccc(OCC(O)CNC(=O)c2ccc(OC)cc2)cc1 (stereo unspecified) the results were RAD52 inh inactive, rRNA inh HTS inactive, MLL AF4-AF9 inh inactive and GSIS activator inactive.
Screening COCC(=O)Nc1ccc2c(c1)[C@@H]1C[C@H](CC(=O)N3CCc4ccccc4C3)O[C@@H](CO)[C@@H]1O2 returned RAD52 inh inactive, RAD54 branch inactive, E-selectin induc inactive, rRNA inh HTS inactive, MLL AF4-AF9 inh inactive and GSIS activator inactive.
Screening CCC(=O)Nc1ccc2c(c1)OC[C@@H](C)N(Cc1ccccc1C(=O)O)C[C@@H](C)[C@H](OC)CN(C)C2=O returned RAD52 inh inactive, RAD54 branch inactive, E-selectin induc inactive, rRNA inh HTS inactive, MLL AF4-AF9 inh inactive and GSIS activator inactive.
`CCC(C)[C@H](NS(=O)(=O)c1ccc(F)cc1Br)C(=O)OC` (stereo partly specified) gave RAD52 inh inactive, RAD54 branch inactive, E-selectin induc inactive, rRNA inh HTS inactive, MLL AF4-AF9 inh inactive and GSIS activator inactive.
CCN1CCN(c2cc(C)c3cc(NC(=S)NCCCOC)ccc3n2)CC1 was read as RAD52 inh 61.4, RAD54 branch inactive, E-selectin induc inactive, rRNA inh HTS inactive, MLL AF4-AF9 inh inactive, GSIS activator inactive and RAD52 DNA ctr inactive.
Screening Cc1nc2cc(-c3ccc(Cl)cc3)nn2c(NCCN(C)C)c1C returned RAD52 inh 76.8, E-selectin induc inactive, rRNA inh HTS inactive, MLL AF4-AF9 inh inactive, GSIS activator inactive and RAD52 DNA ctr inactive.
For O=S(=O)(c1ccc(Cl)cc1)N1CCN=C1SCc1cccnc1 the results were RAD52 inh inactive, E-selectin induc inactive, rRNA inh HTS inactive, MLL AF4-AF9 inh inactive and GSIS activator inactive.
Screening COc1cccc(S(=O)(=O)Nc2ccc3c(c2)[C@@H]2C[C@@H](CC(=O)O)O[C@@H](CO)[C@@H]2O3)c1 returned RAD52 inh inactive, RAD54 branch inactive, E-selectin induc inactive, rRNA inh HTS inactive, MLL AF4-AF9 inh inactive and GSIS activator inactive.
CCN(CC)CCOC(=O)c1ccc(NC(=O)/C=C/c2cccs2)cc1 was read as RAD52 inh 58, E-selectin induc inactive, rRNA inh HTS inactive, MLL AF4-AF9 inh inactive, GSIS activator inactive and RAD52 DNA ctr inactive.
C[C@@H]1CN([C@@H](C)CO)C(=O)c2cccc(NC(=O)c3ccncc3)c2O[C@H]1CN(C)C was read as RAD52 inh inactive, RAD54 branch inactive, rRNA inh HTS inactive, MLL AF4-AF9 inh inactive and GSIS activator inactive.
COCC(=O)N1CC2(C1)CN(C(=O)Cc1ccccc1)[C@H](CO)c1c2c2ccc(OC)cc2n1C was read as E-selectin induc inactive, rRNA inh HTS inactive, MLL AF4-AF9 inh inactive and GSIS activator inactive.
For C[C@@H]1CCCCO[C@@H](CN(C)S(=O)(=O)c2cn(C)cn2)[C@@H](C)CN([C@H](C)CO)C(=O)c2cc(NC(=O)Nc3ccccc3)ccc2O1 the results were RAD52 inh inactive, RAD54 branch inactive, E-selectin induc inactive, rRNA inh HTS inactive, MLL AF4-AF9 inh inactive and GSIS activator inactive.
`Cc1cc(N2CCN(C)CC2)nc2ccc(NC(=S)NCCC(C)C)cc12` gave RAD52 inh 61.1, RAD54 branch inactive, rRNA inh HTS inactive, MLL AF4-AF9 inh inactive, GSIS activator inactive and RAD52 DNA ctr inactive.
`CC(C)NC(=O)Nc1ccc2c(c1)C(=O)N([C@H](C)CO)C[C@H](C)[C@@H](CN(C)C(=O)Nc1cccc3ccccc13)OCCCC[C@H](C)O2` gave RAD52 inh inactive, RAD54 branch inactive, E-selectin induc inactive, rRNA inh HTS inactive, MLL AF4-AF9 inh inactive and GSIS activator inactive.
For COc1cccc2sc3cc(C#CC4(O)CCCCC4)ccc3c(=O)c12 the results were RAD52 inh inactive, RAD54 branch inactive, rRNA inh HTS inactive, MLL AF4-AF9 inh inactive and GSIS activator inactive.
`CCOc1ccc(CCN2C(=S)N([C@@H](Cc3ccc(O)cc3)CN3CCC[C@@H]3CN3C(=S)NC[C@@H]3CC(C)C)C[C@@H]2Cc2ccc(O)cc2)cc1` gave RAD52 inh 67, RAD54 branch inactive, E-selectin induc inconclusive, rRNA inh HTS inactive, MLL AF4-AF9 inh inactive, GSIS activator inactive and RAD52 DNA ctr inactive.
For CCOc1cc(CNCCCN2CCOCC2)cc(Br)c1OCc1ccccc1Cl the results were RAD52 inh 50.1, RAD54 branch inactive, rRNA inh HTS inactive, MLL AF4-AF9 inh inactive, GSIS activator inactive and RAD52 DNA ctr inactive.
For CCNC(=O)/C(C#N)=C/c1c(N2CCCCCC2)nc2c(C)cccn2c1=O the results were RAD52 inh 94.6, RAD54 branch inactive, E-selectin induc inactive, rRNA inh HTS inactive, MLL AF4-AF9 inh inactive and RAD52 DNA ctr inactive.
COc1ccc(C2NCCc3c2[nH]c2ccccc32)cc1COc1ccc(F)cc1 (stereo unspecified) was read as RAD52 inh 85.4, rRNA inh HTS inactive, MLL AF4-AF9 inh inconclusive, GSIS activator inactive and RAD52 DNA ctr inactive.
CC(C)(C)NCC(O)CON=C1c2ccccc2-c2ccccc21 (stereo unspecified) was read as RAD52 inh 55.1, E-selectin induc inactive, rRNA inh HTS inactive, MLL AF4-AF9 inh inactive, GSIS activator inactive and RAD52 DNA ctr inactive.
`C[C@H](CO)N1C[C@H](C)[C@@H](CN(C)CC2CC2)OCCCC[C@H](C)Oc2ccc(NC(=O)c3ccncc3)cc2C1=O` gave RAD52 inh inactive, RAD54 branch inactive, E-selectin induc inactive, rRNA inh HTS inactive, MLL AF4-AF9 inh inactive and GSIS activator inactive.
